The target in assay [1] is T1, Nitric oxide synthase, inducible (Mus musculus) (UniProt P29477).
T1 sequence (whole entry): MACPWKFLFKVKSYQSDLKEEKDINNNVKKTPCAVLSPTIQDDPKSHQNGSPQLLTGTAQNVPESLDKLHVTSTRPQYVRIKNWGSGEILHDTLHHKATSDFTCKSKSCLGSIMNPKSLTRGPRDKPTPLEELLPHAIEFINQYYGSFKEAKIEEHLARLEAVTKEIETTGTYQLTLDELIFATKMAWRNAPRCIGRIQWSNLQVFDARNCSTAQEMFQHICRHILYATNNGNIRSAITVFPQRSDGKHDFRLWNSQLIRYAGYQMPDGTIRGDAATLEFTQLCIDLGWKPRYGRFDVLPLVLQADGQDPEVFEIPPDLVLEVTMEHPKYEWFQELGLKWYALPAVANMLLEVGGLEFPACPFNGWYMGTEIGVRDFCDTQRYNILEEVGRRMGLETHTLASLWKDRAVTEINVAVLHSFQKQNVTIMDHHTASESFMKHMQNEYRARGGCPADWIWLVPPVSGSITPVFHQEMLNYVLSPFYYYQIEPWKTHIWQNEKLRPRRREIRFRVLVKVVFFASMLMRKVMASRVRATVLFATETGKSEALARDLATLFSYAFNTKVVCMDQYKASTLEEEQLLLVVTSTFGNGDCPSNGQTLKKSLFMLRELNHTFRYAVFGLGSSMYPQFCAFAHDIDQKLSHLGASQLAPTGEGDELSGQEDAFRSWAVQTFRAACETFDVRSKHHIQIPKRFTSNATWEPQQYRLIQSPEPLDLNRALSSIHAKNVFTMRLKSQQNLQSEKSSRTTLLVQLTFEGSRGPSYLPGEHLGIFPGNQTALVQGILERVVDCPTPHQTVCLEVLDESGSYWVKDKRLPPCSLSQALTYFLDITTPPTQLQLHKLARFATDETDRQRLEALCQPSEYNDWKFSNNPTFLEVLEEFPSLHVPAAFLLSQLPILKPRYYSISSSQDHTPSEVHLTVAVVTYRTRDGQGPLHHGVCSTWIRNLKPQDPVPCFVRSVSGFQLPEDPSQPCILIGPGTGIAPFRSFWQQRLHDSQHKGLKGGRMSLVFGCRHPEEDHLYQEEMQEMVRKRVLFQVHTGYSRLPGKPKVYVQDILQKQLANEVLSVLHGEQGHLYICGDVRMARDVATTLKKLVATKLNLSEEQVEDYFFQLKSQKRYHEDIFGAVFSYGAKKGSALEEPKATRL
The assay can be described thus: In vitro activity at a concentration of 10 uM against Inducible nitric oxide synthase (iNOS).

For assay [2], the species on record is Mus musculus. The assay can be described thus: (§1) Ability to inhibit the generation of NO by stimulated murine peritoneal macrophages. The format is functional, organism-based. In short, it runs like this:
(§2)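 Thioglycolate-elicited mouse peritoneal macrophages (lavage 4 days after ip 10% thioglycolate), adhered 2 h at 37 °C in arginine (1 mM)-containing buffered medium with 10% FBS. Cells stimulated with E. coli LPS 10 µg/mL for 24 h at 37 °C with test compound or vehicle. Supernatant nitrite measured fluorimetrically. IC50 from ≥4 concentrations (n = 6). Mean ± SEM.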

For assay [3], the species on record is Mus musculus. The assay is described as §1. Type of assay: functional. Also noted: concentration or dose not given beside the values. In short, it runs like this:
as §2

The target in assay [4] is T2, Prostaglandin G/H synthase 2 (Mus musculus) (UniProt Q05769).
T2 sequence (whole entry): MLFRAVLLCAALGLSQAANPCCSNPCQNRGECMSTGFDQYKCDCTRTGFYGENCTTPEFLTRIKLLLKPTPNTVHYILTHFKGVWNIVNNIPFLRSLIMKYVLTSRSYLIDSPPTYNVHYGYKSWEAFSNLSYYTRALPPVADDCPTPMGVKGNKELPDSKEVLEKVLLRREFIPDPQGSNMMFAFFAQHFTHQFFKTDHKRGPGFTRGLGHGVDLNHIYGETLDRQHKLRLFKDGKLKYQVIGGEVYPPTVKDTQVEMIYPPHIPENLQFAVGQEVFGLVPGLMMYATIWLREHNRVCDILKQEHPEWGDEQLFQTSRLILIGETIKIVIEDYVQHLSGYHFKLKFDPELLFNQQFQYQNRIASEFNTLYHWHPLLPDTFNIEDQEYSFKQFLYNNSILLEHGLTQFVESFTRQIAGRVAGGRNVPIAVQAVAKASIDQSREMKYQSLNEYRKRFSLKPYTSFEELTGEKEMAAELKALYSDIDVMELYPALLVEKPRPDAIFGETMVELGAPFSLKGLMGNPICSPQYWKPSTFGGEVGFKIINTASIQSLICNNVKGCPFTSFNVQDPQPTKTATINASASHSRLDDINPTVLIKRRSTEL
Put plainly: In vitro activity at a concentration of 10 uM against Prostaglandin G/H synthase 2.

Assay [5] is filed under the species Mus musculus. The assay can be described thus: (§3) Ability to inhibit the accumulation of PGE-2 in stimulated murine peritoneal macrophages. The format is functional. Also noted: concentration or dose not given beside the values. The gist of the method:
(§4)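 Mouse peritoneal macrophages were elicited by ip thioglycolate (10%) and collected by lavage 4 days later. Adherent cells were stimulated with E. coli LPS (10 µg/mL) at 37 °C for 24 h with compound or vehicle. Supernatant PGE₂ was measured by radioimmunoassay. IC50 was calculated from at least four significant concentrations (n = 6).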

The target of assay [6] is Prostaglandin G/H synthase 1 (Homo sapiens) (UniProt P23219). Put plainly: In vitro activity at a concentration of 10 uM against Prostaglandin G/H synthase 1. The gist of the method: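 Microsomes were prepared by 2000g spin for 5 min, then 100000g for 100 min, both at 4 °C. Microsomes (20 µg protein/tube) were incubated with arachidonic acid plus compound at 10 µM or vehicle. TXB₂ formed was measured by radioimmunoassay.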
Prostaglandin G/H synthase 1 (Homo sapiens), sequence (P23219 whole entry): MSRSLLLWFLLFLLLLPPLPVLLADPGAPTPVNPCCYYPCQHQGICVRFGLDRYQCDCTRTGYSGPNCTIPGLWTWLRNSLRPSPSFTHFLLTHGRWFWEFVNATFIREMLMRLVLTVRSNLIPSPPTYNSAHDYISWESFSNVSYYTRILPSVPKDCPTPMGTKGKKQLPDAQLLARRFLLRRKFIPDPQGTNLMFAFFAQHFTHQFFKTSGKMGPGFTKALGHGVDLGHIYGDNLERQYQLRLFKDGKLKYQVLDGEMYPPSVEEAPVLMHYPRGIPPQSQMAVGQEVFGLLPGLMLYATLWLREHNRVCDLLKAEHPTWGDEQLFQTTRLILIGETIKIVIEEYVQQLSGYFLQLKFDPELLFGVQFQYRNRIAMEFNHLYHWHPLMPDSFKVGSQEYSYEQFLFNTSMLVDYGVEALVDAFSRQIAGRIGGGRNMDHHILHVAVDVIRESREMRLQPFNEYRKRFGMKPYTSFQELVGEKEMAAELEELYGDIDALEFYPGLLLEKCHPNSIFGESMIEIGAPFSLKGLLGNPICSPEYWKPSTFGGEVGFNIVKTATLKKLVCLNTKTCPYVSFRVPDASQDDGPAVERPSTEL

For assay [7], the species on record is Mus musculus. The description is as §3. The format is functional. In short, it runs like this: as §4
For assay [8], the species on record is Mus musculus. Put plainly: Compound was evaluated to inhibit PGE-2 accumulation in simulated macrophages. Type of assay: functional. In short, it runs like this:
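Adherent thioglycolate-elicited mouse peritoneal macrophages were stimulated with E. coli LPS (10 µg/mL) for 24 h at 37 °C in the presence of compound at 10 µM or vehicle. Supernatant PGE₂ was measured by radioimmunoassay and expressed as % inhibition, mean ± SEM, n = 6-9.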

The species entered for assay [9] is Mus musculus. The assay can be described thus: Compound was evaluated to inhibit Nitrite accumulation in simulated macrophages. Type of assay: functional.

Here are results for 20 compounds from ChEMBL document CHEMBL1132472, “Synthesis and pharmacological evaluation of some 8-cyanopyrido[3', 2':4,5]thieno[3,2-d]triazine derivatives as inhibitors of nitric oxide and eicosanoid biosynthesis” (J Med Chem, 1999).

One may read the IC50 as the midpoint of a concentration-inhibition curve. Consider `N=C(N)NN` [PIMAGEDINE], for which the Activity (pM of citrulline min-1 (mg of protein)-1) in assay [1] was found to be 5.4. This compound registered an IC50 in [2] of 25.1 µM.

In general, Inhibition refers to the change of the read-out against control, counted positive when it falls. For the compound `N#Cc1cc2c(nc1N1CCOCC1)sc1c(N3CCNCC3)nnnc12`, the Inhibition in assay [3] is given as 43.3%; in assay [5], 31.3%. Besides, the Activity ((ng of PGE2) (mg of protein)-1) in assay [4] was 16.5. The compound further showed an Activity (pM of citrulline min-1 (mg of protein)-1) in assay [1] of 15.1. In [6], this compound had an Activity ((ng of TXB2) (mg of protein)-1) of 149.

On to `CC1CCN(c2nc3sc4c(Cl)nnnc4c3cc2C#N)CC1`, for which the figures for the Inhibition in assay [3] and in assay [5] were 6.1% and 49%, respectively. Also, the Activity ((ng of TXB2) (mg of protein)-1) in [6] is 130.

`CS(=O)(=O)Nc1ccc([N+](=O)[O-])cc1OC1CCCCC1` [NS-398] gave an IC50 in assay [7] of 0.0031 µM.

Turning to `CC(=O)c1ccc(N2CCN(c3nnnc4c3sc3nc(N5CCC(C)CC5)c(C#N)cc34)CC2)cc1`, the Inhibition in assay [3] is 42.6%; in assay [5], 45.6%. The Activity ((ng of PGE2) (mg of protein)-1) in assay [4] came to 14.3. The same compound yielded an Activity (pM of citrulline min-1 (mg of protein)-1) in [1] of 12.5. Also, in assay [6], the Activity ((ng of TXB2) (mg of protein)-1) is 127.

For the compound `CN1CCN(c2nnnc3c2sc2nc(NCc4ccccc4)c(C#N)cc23)CC1`, the Inhibition in assay [3] was 14.1%; in assay [5], 56.4%.

On to `N#Cc1cc2c(nc1N1CCOCC1)sc1c(Cl)nnnc12`, for which the Inhibition came out at 51.8% in assay [3] and 59.5% in assay [5]. This compound also yielded an Activity (pM of citrulline min-1 (mg of protein)-1) in [1] of 14. For the same compound, the Activity ((ng of TXB2) (mg of protein)-1) in assay [6] came out at 112.

For the compound `N#Cc1cc2c(nc1NCc1ccccc1)sc1c(Br)nnnc12`, the Inhibition in assay [3] is on record as 12.2%; in [5], 0.4%.

`COc1ccc2c(c1)c(CC(=O)O)c(C)n2C(=O)c1ccc(Cl)cc1` yielded an Activity ((ng of TXB2) (mg of protein)-1) in [6] of 63.8.

As to `C[C@@H]1C[C@H]2[C@@H]3CCC4=CC(=O)C=C[C@]4(C)[C@@]3(F)[C@@H](O)C[C@]2(C)[C@@]1(O)C(=O)CO` [DEXAMETHASONE], the IC50 in assay [7] was 0.001 µM; in assay [2] it was 0.0358 µM.

For `N#Cc1cc2c(nc1NCc1ccccc1)sc1c(N3CCOCC3)nnnc12`, the Inhibition came out at 41.1% in [3] and 28.5% in assay [5].

As for `CC1CCN(c2nnnc3c2sc2nc(N4CCOCC4)c(C#N)cc23)CC1`, the values for the Inhibition in assay [3] and in [5] were 88.7% and 89.6%, respectively. Besides, the Activity ((ng of PGE2) (mg of protein)-1) in [4] was determined as 13. The Activity (pM of citrulline min-1 (mg of protein)-1) in assay [1] was 13.1. In addition, the IC50 in assay [8] is 0.6 µM; in [9] it was 3.4 µM. This compound also gave an Activity ((ng of TXB2) (mg of protein)-1) in assay [6] of 130.

With `CC1CCN(c2nc3sc4c(N5CCC(C)CC5)nnnc4c3cc2C#N)CC1`, the Inhibition is listed as 37.8% in assay [3] and 52.1% in assay [5]. Moreover, in assay [4], the Activity ((ng of PGE2) (mg of protein)-1) was 13.9. The same compound showed an Activity (pM of citrulline min-1 (mg of protein)-1) in [1] of 12.4. The same compound gave an Activity ((ng of TXB2) (mg of protein)-1) in assay [6] of 124.

`CC(=O)c1ccc(N2CCN(c3nc4sc5c(Cl)nnnc5c4cc3C#N)CC2)cc1`: the Inhibition in [3] came out at 44.7%; in assay [5], 94.5%. Also, the Activity (pM of citrulline min-1 (mg of protein)-1) in assay [1] came out at 14.1. Further, the values for the IC50 in assay [7] and in assay [2] were 0.9 µM and 11.2 µM, respectively. The compound further had an Activity ((ng of TXB2) (mg of protein)-1) in assay [6] of 104.

For the compound `N#Cc1cc2c(nc1N)sc1c(Cl)nnnc12`, the Inhibition in assay [3] stood at 13.9%; in [5], 1%.

For `CN1CCN(c2nnnc3c2sc2nc(N4CCN(Cc5ccccc5)CC4)c(C#N)cc23)CC1`, the Inhibition in [3] was 50.6%; in [5], 55.1%. Also, the Activity ((ng of PGE2) (mg of protein)-1) in assay [4] worked out at 14.6. Also, the Activity (pM of citrulline min-1 (mg of protein)-1) in assay [1] worked out at 13.1. Besides, in [6], the Activity ((ng of TXB2) (mg of protein)-1) came to 123.

For the compound `N#Cc1cc2c(nc1N1CCOCC1)sc1c(N3CCSCC3)nnnc12`, the values for the Inhibition in assay [3] and in assay [5] were 31.4% and 36.1%, respectively.

In the case of `CC(=O)c1ccc(N2CCN(c3nnnc4c3sc3nc(N5CCN(Cc6ccccc6)CC5)c(C#N)cc34)CC2)cc1`, the Inhibition in assay [3] was determined as 51.6%; in assay [5] it was 50.1%. For the same compound, in [4], the Activity ((ng of PGE2) (mg of protein)-1) is 15.8. The Activity (pM of citrulline min-1 (mg of protein)-1) in [1] is 13.5. For the same compound, the Activity ((ng of TXB2) (mg of protein)-1) in assay [6] came to 134.

`CC(=O)c1ccc(N2CCN(c3nnnc4c3sc3nc(N5CCOCC5)c(C#N)cc34)CC2)cc1`: the values for the Inhibition in assay [3] and in assay [5] were 45.6% and 34.6%, respectively. Moreover, in assay [4], the Activity ((ng of PGE2) (mg of protein)-1) was found to be 16.6. This compound also showed an Activity (pM of citrulline min-1 (mg of protein)-1) in assay [1] of 14.2. Also, the Activity ((ng of TXB2) (mg of protein)-1) in [6] was 142.

`N#Cc1cc2c(nc1N1CCC(Cc3ccccc3)CC1)sc1c(Cl)nnnc12`: the results for the Inhibition in assay [3] and in assay [5] were 48.8% and 57.9%, respectively. For the same compound, the Activity (pM of citrulline min-1 (mg of protein)-1) in [1] turned out to be 13.1. In addition, the Activity ((ng of TXB2) (mg of protein)-1) in assay [6] is 128.
